This passage reports Ki results from BindingDB's records for doi:10.1021/jm970460b (University of Wisconsin-Milwaukee, 1998).

The assay concerns the target Gamma-aminobutyric acid receptor subunit alpha-6/beta-3/gamma-2 (Homo sapiens, UniProt Q16445+P18507+P28472). The assay is described as follows: Binding affinity measured using LtK- cell membranes expressing Gamma-aminobutyric acid A receptor alpha-6-beta-3-gamma-2. In a few lines: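 Cells scraped, resuspended in 10 mM KH2PO4/100 mM KCl, pH 7.4. Incubation 1 h at 4 °C to equilibrium, filtration, scintillation counting. Ki from iterative least-squares fit, mean of two determinations.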

Sequence of Gamma-aminobutyric acid receptor subunit alpha-6/beta-3/gamma-2 (Q16445 whole entry): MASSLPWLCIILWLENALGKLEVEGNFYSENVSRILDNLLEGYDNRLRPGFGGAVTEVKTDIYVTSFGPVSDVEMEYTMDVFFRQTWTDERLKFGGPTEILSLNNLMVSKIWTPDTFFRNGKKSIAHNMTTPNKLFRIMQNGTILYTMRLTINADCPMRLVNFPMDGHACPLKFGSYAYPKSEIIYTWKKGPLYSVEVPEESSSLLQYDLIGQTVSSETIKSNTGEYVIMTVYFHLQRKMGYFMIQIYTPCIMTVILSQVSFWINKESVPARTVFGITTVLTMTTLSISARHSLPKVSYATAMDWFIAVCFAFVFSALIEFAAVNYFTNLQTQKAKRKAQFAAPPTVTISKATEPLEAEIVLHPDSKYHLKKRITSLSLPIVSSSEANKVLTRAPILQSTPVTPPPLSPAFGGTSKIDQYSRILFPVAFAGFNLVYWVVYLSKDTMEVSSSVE
Sequence of Gamma-aminobutyric acid receptor subunit alpha-6/beta-3/gamma-2 (P18507 as listed by the source): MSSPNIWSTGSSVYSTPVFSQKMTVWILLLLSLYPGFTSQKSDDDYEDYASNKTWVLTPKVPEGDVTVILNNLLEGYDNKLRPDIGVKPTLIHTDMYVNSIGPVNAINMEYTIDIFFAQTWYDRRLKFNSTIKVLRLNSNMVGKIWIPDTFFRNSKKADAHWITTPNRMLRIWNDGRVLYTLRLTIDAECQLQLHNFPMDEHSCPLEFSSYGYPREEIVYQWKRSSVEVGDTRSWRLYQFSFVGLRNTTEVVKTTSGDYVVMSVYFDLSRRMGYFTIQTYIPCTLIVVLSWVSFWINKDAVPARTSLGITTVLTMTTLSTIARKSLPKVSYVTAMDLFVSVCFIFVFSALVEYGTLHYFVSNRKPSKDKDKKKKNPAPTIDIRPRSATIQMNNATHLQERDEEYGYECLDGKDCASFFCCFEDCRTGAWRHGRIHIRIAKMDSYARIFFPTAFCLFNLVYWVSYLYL
Sequence of Gamma-aminobutyric acid receptor subunit alpha-6/beta-3/gamma-2 (P28472 whole entry): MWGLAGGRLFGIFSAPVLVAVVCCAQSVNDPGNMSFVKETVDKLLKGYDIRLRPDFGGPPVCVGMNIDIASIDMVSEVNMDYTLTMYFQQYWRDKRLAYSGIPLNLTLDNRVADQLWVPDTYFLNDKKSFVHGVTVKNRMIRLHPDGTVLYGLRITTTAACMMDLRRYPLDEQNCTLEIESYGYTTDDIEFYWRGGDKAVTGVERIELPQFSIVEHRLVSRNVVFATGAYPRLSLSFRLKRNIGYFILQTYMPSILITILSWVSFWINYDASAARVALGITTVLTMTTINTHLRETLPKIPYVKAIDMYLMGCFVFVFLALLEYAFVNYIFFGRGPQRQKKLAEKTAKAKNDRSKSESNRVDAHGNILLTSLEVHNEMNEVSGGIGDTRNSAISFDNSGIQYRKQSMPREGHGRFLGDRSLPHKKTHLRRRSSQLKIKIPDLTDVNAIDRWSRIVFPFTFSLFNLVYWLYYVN

`CCOC(=O)c1[nH]cc2nc3ccc(OCc4ccccc4)cc3c-2c1COC` [6-Benzyloxy-4-methoxymethyl-9H-beta-carboline-3-carboxylic acid ethyl ester] had a Ki above 1000 nM.

For orientation: Ki means the dissociation constant of the complex between target and ligand, obtained from inhibition or displacement. Read a high Ki as weaker binding.
